# Where “and” joins values, the source holds several entries; their conditions need not be identical. Identical values can stand only once.
# System: HEK-293T
# Assay: Multiplex assay against HEK293T
# Format: toxicity, cell-based
# Conditions: human
# Summary of the method: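 Live cells were stained at seeding with Hoechst33342, BioTracker Green Microtubule Cytoskeleton Dye, MitoTracker Red and Annexin V Alexa Fluor 680, then imaged on a CQ1 microscope at 37°C and 5% CO2 after compound addition. CellPathfinder machine-learning gating split cells into Hoechst high-intensity objects or normal cells. Normal cells were split into healthy, pyknosed or fragmented nuclei, and pyknosed cells into mitotic or apoptotic. Tubulin, mitochondrial-mass and membrane-permeability phenotypes are per cents of healthy-nucleus cells.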
# [1] = 12 h, 1 µM, compound concentration 1 uM
# [2] = 12 h, 10 µM, compound concentration 10 uM
# [3] = 24 h, 1 µM, compound concentration 1 uM
# [4] = 24 h, 10 µM, compound concentration 10 uM
# [5] = 48 h, 1 µM, compound concentration 1 uM
# [6] = 48 h, 10 µM, compound concentration 10 uM
compound,measurement,setting,value
Cl.N=C(N)NC(=O)Cc1c(Cl)cccc1Cl [GUANFACINE HYDROCHLORIDE],Population Apoptotic (%),[1],29% and 47%
same,Population Fragmented Nuclei (%),[1],3% and 5%
same,Population Healthy Nuclei (%),[1],84% and 76%
same,Population Hoechst High Intensity Objects (%),[1],7% and 12%
same,Population Membrane Permeable-Phenotype (%),[1],0%
same,Population Mitochondria Different-Phenotype (%),[1],46% and 67%
same,Population Mitotic Cells (%),[1],70% and 52%
same,Population Normal (%),[1],92% and 87%
same,Population Pyknosed Nuclei (%),[1],11% and 17%
same,Population Tubulin-Different-Phenotype (%),[1],31%
same,Total Cell Count,[1],384 and 289
same,Population Apoptotic (%),[2],52% and 34%
same,Population Fragmented Nuclei (%),[2],12% and 8%
same,Population Healthy Nuclei (%),[2],67% and 77%
same,Population Hoechst High Intensity Objects (%),[2],7% and 10%
same,Population Membrane Permeable-Phenotype (%),[2],0%
same,Population Mitochondria Different-Phenotype (%),[2],61% and 69%
same,Population Mitotic Cells (%),[2],47% and 65%
same,Population Normal (%),[2],92% and 89%
same,Population Pyknosed Nuclei (%),[2],20% and 14%
same,Population Tubulin-Different-Phenotype (%),[2],43% and 38%
same,Total Cell Count,[2],296 and 365
same,Population Apoptotic (%),[3],36% and 50%
same,Population Fragmented Nuclei (%),[3],8% and 4%
same,Population Healthy Nuclei (%),[3],80% and 83%
same,Population Hoechst High Intensity Objects (%),[3],4% and 10%
same,Population Membrane Permeable-Phenotype (%),[3],0%
same,Population Mitochondria Different-Phenotype (%),[3],27% and 42%
same,Population Mitotic Cells (%),[3],63% and 50%
same,Population Normal (%),[3],95% and 89%
same,Population Pyknosed Nuclei (%),[3],11%
same,Population Tubulin-Different-Phenotype (%),[3],21% and 19%
same,Total Cell Count,[3],493 and 344
same,Population Apoptotic (%),[4],46% and 36%
same,Population Fragmented Nuclei (%),[4],11% and 6%
same,Population Healthy Nuclei (%),[4],75% and 83%
same,Population Hoechst High Intensity Objects (%),[4],7% and 9%
same,Population Membrane Permeable-Phenotype (%),[4],0%
same,Population Mitochondria Different-Phenotype (%),[4],48% and 50%
same,Population Mitotic Cells (%),[4],53% and 63%
same,Population Normal (%),[4],92% and 90%
same,Population Pyknosed Nuclei (%),[4],12% and 10%
same,Population Tubulin-Different-Phenotype (%),[4],39% and 27%
same,Total Cell Count,[4],343 and 454
same,Population Apoptotic (%),[5],15% and 34%
same,Population Fragmented Nuclei (%),[5],15% and 10%
same,Population Healthy Nuclei (%),[5],78% and 79%
same,Population Hoechst High Intensity Objects (%),[5],2% and 7%
same,Population Membrane Permeable-Phenotype (%),[5],1% and 0%
same,Population Mitochondria Different-Phenotype (%),[5],22% and 32%
same,Population Mitotic Cells (%),[5],84% and 65%
same,Population Normal (%),[5],97% and 92%
same,Population Pyknosed Nuclei (%),[5],6% and 9%
same,Population Tubulin-Different-Phenotype (%),[5],21% and 14%
same,Total Cell Count,[5],680 and 560
same,Population Apoptotic (%),[6],47% and 50%
same,Population Fragmented Nuclei (%),[6],17% and 12%
same,Population Healthy Nuclei (%),[6],73% and 80%
same,Population Hoechst High Intensity Objects (%),[6],6% and 10%
same,Population Membrane Permeable-Phenotype (%),[6],0%
same,Population Mitochondria Different-Phenotype (%),[6],31% and 33%
same,Population Mitotic Cells (%),[6],52% and 50%
same,Population Normal (%),[6],93% and 89%
same,Population Pyknosed Nuclei (%),[6],9% and 6%
same,Population Tubulin-Different-Phenotype (%),[6],14% and 20%
same,Total Cell Count,[6],421 and 612
"CCCn1c(=O)c2[nH]c(C3CCCC3)nc2n(CCC)c1=O [1,3-DIPROPYL-8-CYCLOPENTYLXANTHINE [DPCPX]]",Population Apoptotic (%),[1],35% and 54%
same,Population Fragmented Nuclei (%),[1],7% and 3%
same,Population Healthy Nuclei (%),[1],79% and 81%
same,Population Hoechst High Intensity Objects (%),[1],6% and 3%
same,Population Membrane Permeable-Phenotype (%),[1],0%
same,Population Mitochondria Different-Phenotype (%),[1],44% and 52%
same,Population Mitotic Cells (%),[1],64% and 45%
same,Population Normal (%),[1],93% and 96%
same,Population Pyknosed Nuclei (%),[1],12% and 14%
same,Population Tubulin-Different-Phenotype (%),[1],32% and 15%
same,Total Cell Count,[1],443 and 361
same,Population Apoptotic (%),[2],60% and 54%
same,Population Fragmented Nuclei (%),[2],12% and 7%
same,Population Healthy Nuclei (%),[2],68% and 75%
same,Population Membrane Permeable-Phenotype (%),[2],0%
same,Population Mitochondria Different-Phenotype (%),[2],58% and 68%
same,Population Mitotic Cells (%),[2],39% and 45%
same,Population Normal (%),[2],94% and 81%
same,Population Pyknosed Nuclei (%),[2],19% and 16%
same,Population Tubulin-Different-Phenotype (%),[2],51% and 45%
same,Total Cell Count,[2],295 and 337
same,Population Apoptotic (%),[3],26% and 28%
same,Population Fragmented Nuclei (%),[3],8% and 7%
same,Population Healthy Nuclei (%),[3],78% and 82%
same,Population Hoechst High Intensity Objects (%),[3],4% and 3%
same,Population Membrane Permeable-Phenotype (%),[3],1% and 0%
same,Population Mitochondria Different-Phenotype (%),[3],25% and 45%
same,Population Mitotic Cells (%),[3],73% and 71%
same,Population Normal (%),[3],95% and 96%
same,Population Pyknosed Nuclei (%),[3],13% and 10%
same,Population Tubulin-Different-Phenotype (%),[3],20% and 19%
same,Total Cell Count,[3],610 and 403
same,Population Apoptotic (%),[4],50% and 41%
same,Population Fragmented Nuclei (%),[4],8% and 7%
same,Population Healthy Nuclei (%),[4],76% and 79%
same,Population Membrane Permeable-Phenotype (%),[4],0%
same,Population Mitochondria Different-Phenotype (%),[4],43% and 55%
same,Population Mitotic Cells (%),[4],50% and 58%
same,Population Normal (%),[4],95% and 84%
same,Population Pyknosed Nuclei (%),[4],14% and 13%
same,Population Tubulin-Different-Phenotype (%),[4],40% and 31%
same,Total Cell Count,[4],379 and 411
same,Population Apoptotic (%),[5],33% and 39%
same,Population Fragmented Nuclei (%),[5],11% and 14%
same,Population Healthy Nuclei (%),[5],81% and 80%
same,Population Hoechst High Intensity Objects (%),[5],1% and 3%
same,Population Membrane Permeable-Phenotype (%),[5],1% and 0%
same,Population Mitochondria Different-Phenotype (%),[5],17% and 22%
same,Population Mitotic Cells (%),[5],66% and 60%
same,Population Normal (%),[5],98% and 96%
same,Population Pyknosed Nuclei (%),[5],7% and 5%
same,Population Tubulin-Different-Phenotype (%),[5],17% and 13%
same,Total Cell Count,[5],957 and 593
same,Population Apoptotic (%),[6],29% and 45%
same,Population Fragmented Nuclei (%),[6],14%
same,Population Healthy Nuclei (%),[6],76% and 75%
same,Population Hoechst High Intensity Objects (%),[6],3% and 7%
same,Population Membrane Permeable-Phenotype (%),[6],1% and 0%
same,Population Mitochondria Different-Phenotype (%),[6],37% and 36%
same,Population Mitotic Cells (%),[6],70% and 54%
same,Population Normal (%),[6],96% and 92%
same,Population Pyknosed Nuclei (%),[6],8% and 10%
same,Population Tubulin-Different-Phenotype (%),[6],30% and 23%
same,Total Cell Count,[6],511 and 516
